In ChEMBL document CHEMBL5113504, “Discovery of potent benzoxaborole inhibitors against SARS-CoV-2 main and dengue virus proteases” (Eur J Med Chem, 2022):
Activity calls are given as the source filed them. No cut-off for these calls is given here.

Columns and labels:
[1] = target: Replicase polyprotein 1ab (Severe acute respiratory syndrome coronavirus 2) (UniProt P0DTD1); assay: Inhibition of C-terminal His tagged SARS CoV-2 main protease transfected in Escherichia coli BL21 (DE3) using 2-Abz-Ser-AlaVal-Leu-Gln-Ser-Gly-Tyr(3-NO2)-Arg-OH as substrate at 50 uM preincubated for 15 mins followed by substrate addition and measured after 15 mins by FRET assay relative to control; conditions: time 30.0 min
Genome polyprotein [2] = target: T1, Genome polyprotein (dengue virus type 2, UniProt P29990); assay: Inhibition of full length DENV2 NS2B-NS3 protease in human HeLa cells expressing luciferase reporter gene incubated for 24 hrs by luminescence analysis; assay type: cell-based
Summary of the method: (§1)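 Stable DENV2pro reporter HeLa cells seeded at 2×10^4 per well and dosed immediately; 24 h at 37 °C, lysed 15 min, coelenterazine (2.75 μM in PBS) injected, luminescence read 5 s. Triplicates; % inhibition vs untreated cells; EC50 by 4-parameter fit with cell-free background subtraction.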

[3] = target: Genome polyprotein (dengue virus type 2) (UniProt P29990); assay: Inhibition of full length DENV2 NS2B-NS3 protease in human HeLa cells expressing luciferase reporter gene at 12.5 uM incubated for 24 hrs by luminescence analysis relative to control; assay type: cell-based; summary of the method: as §1
HeLa [4] = assay: Cytotoxicity against human HeLa cells expressing luciferase-based DENV-2 protease reporter system assessed as reduction in cell viability by celltiter-blue assay; assay type: toxicity
Summary of the method: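 CellTiter-Blue viability in HeLa reporter cells or Huh-7 cells, on plates run in parallel with the reporter or titer-reduction assay under the same treatment; each concentration in triplicate.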

[5] = Selectivity index, ratio of EC50 for inhibition of full length DENV2 NS2B-NS3 protease in human HeLa cells expressing luciferase reporter gene to IC50 for inhibition of C-terminal His tagged SARS CoV-2 main protease transfected in Escherichia coli BL21 (DE3); assay type: cell-based
HeLa [6] = assay: Cytotoxicity against human HeLa cells expressing renilla luciferase reporter construct assessed as reduction in cell viability at 12.5 uM by luciferase based analysis; assay type: toxicity
[7] = Permeability of compound in PBS at pH 7.4 measured after 5 hrs by HPLC-UV based PAMPA assay; assay type: ADME; conditions: pH 7.4, 5 h
[8] = target: T2, Replicase polyprotein 1ab (Severe acute respiratory syndrome coronavirus 2, UniProt P0DTD1); assay: Inhibition of C-terminal His tagged SARS CoV-2 main protease transfected in Escherichia coli BL21 (DE3) using 2-Abz-Ser-AlaVal-Leu-Gln-Ser-Gly-Tyr(3-NO2)-Arg-OH as substrate preincubated for 15 mins followed by substrate addition and measured after 15 mins by FRET assay
[9] = target: Replicase polyprotein 1ab (Severe acute respiratory syndrome coronavirus 2) (UniProt P0DTD1); assay: Inhibition of C-terminal His tagged SARS CoV-2 main protease transfected in Escherichia coli BL21 (DE3) at 50 uM incubated in presence of DTT
Summary of the method: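 Mpro fluorogenic inhibition assay repeated with 1 mM DTT added to the assay buffer.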

[10] = target: T2, Replicase polyprotein 1ab; assay: Chemical stability of the compound in SARS-CoV-2 main protease assay buffer assessed as SARS-CoV-2 main protease-mediated amide bond cleavage at 100 uM measured after 8 hrs by HPLC based UV-Vis analysis; assay type: ADME; conditions: severe acute respiratory syndrome coronavirus 2, buffer
Summary of the method: (§2)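 Compound incubated with isolated protease (SARS-CoV-2 Mpro or DENV-2 protease) in that enzyme's assay buffer for 8 h; remaining compound quantified by HPLC with UV/Vis detection (peak AUC).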

Genome polyprotein [11] = target: T1, Genome polyprotein; assay: Chemical stability of the compound in DENV2 NS2B-NS3 protease assay buffer assessed as DENV2 NS2B-NS3 protease-mediated amide bond cleavage by measuring reduction in AUC at 100 uM measured after 8 hrs by HPLC analysis; assay type: ADME; conditions: dengue virus type 2, buffer; summary of the method: as §2

SMILES	inhibition [1] [%]	EC50 (Genome polyprotein [2]) [µM]	inhibition [3] [%]	CC50 (HeLa [4]) [µM]	Ratio [5]	Activity (HeLa [6])	permeability [7]	IC50 [8] [µM]	inhibition [9]	Stability [10]	Stability (Genome polyprotein [11])
O=C(Nc1cccc(B(O)O)c1)c1cccc(OCc2ccccc2)c1	< 10	12.5	65.1	> 50	5	Non-Toxic	Permeable				
O=C(Nc1ccccc1)Nc1ccc2c(c1)B(O)OC2	15.9	22.5	31	> 200							
OB1OCc2ccccc21 [BENZOXABOROLE]	< 10		< 10	> 100		Non-Toxic					
O=C(Nc1ccc2c(c1)B(O)OC2)c1ccc(OCc2ccccc2)cc1	39.6	8.8	54.4	> 50							
O=C(Nc1ccc2c(c1)B(O)OC2)c1ccc(C(F)(F)F)cc1	21		< 10	> 50		Non-Toxic					
O=[N+]([O-])c1ccc2c(c1)B(O)OC2	< 10		14.5	> 100							
O=C(Nc1ccc2c(c1)B(O)OC2)OCc1ccccc1	< 10	4	67.5	> 50							
OB1OCc2cc(F)ccc21 [TAVABOROLE]	< 10		15.3	> 50							
O=C(NCc1ccc(B(O)O)cc1)c1cccc(OCc2ccccc2)c1	18.5	14	29.3	> 50	5						
O=S(=O)(Nc1ccc2c(c1)B(O)OC2)c1ccc(Cl)cc1	< 10	9.2	51.6	> 50			Permeable				
COc1cccc(COc2cccc(C(=O)Nc3ccc4c(c3)B(O)OC4)c2)c1	45.7		90	> 200							
N=C(N)Nc1ccc2c(c1)B(O)OC2	88		< 10	> 100		Non-Toxic	Impermeable	10	Active		
N#Cc1ccc(CNc2ccc3c(c2)B(O)OC3)cc1	< 10		41.8	> 100							
O=C(Nc1cccc(C(=O)Nc2ccc3c(c2)B(O)OC3)c1)c1ccccc1	45.6	13.1	51.5	> 200				52.3		Stable	
O=C(Nc1ccc2c(c1)B(O)OC2)c1cccc(OCC2CCCCC2)c1	29.3		79.1	123							
Nc1ccc2c(c1)B(O)OC2	17.5		< 10	> 100		Non-Toxic					

SMILES	inhibition [1] [%]	EC50 (Genome polyprotein [2]) [µM]	inhibition [3] [%]	CC50 (HeLa [4]) [µM]	Ratio [5]	Activity (HeLa [6])	permeability [7]	IC50 [8] [µM]	inhibition [9]	Stability [10]	Stability (Genome polyprotein [11])
O=C(Oc1cncc(Cl)c1)c1cccs1	95							1.7			
O=C(Nc1ccc2c(c1)B(O)OC2)c1ccccc1OCc1ccccc1	40.6	6.1	66.7	> 50			Permeable				
O=C(Nc1ccc2c(c1)B(O)OC2)c1cccc(OCc2ccc(Cl)cc2)c1	43.5			75.3							Stable
O=C(Nc1ccc2c(c1)B(O)OC2)c1ccc(Oc2ccccc2)cc1	19.5	3.5	79.7	> 50			Permeable				Stable
N#Cc1ccc(COc2cccc(C(=O)Nc3ccc4c(c3)B(O)OC4)c2)cc1	43.4			> 200			Permeable				
O=C(Nc1ccc2c(c1)B(O)OC2)c1cccc(Oc2ccccc2)c1	34.6	6.4	77.4	> 50							
O=C(Nc1ccc2c(c1)B(O)OC2)c1cccc(NCc2ccccc2)c1	46.9	5.2	73.6	144				56.9			
Nc1ccc(C(=O)Nc2ccc3c(c2)B(O)OC3)cc1	39.7		14.3	> 200							
Cc1onc(-c2ccc(F)cc2)c1C(=O)Nc1ccc2c(c1)B(O)OC2	< 10	21.6	32.6	> 100		Non-Toxic					
O=C(Nc1ccc2c(c1)B(O)OC2)c1ccc(N2CCOCC2)cc1	12.7	17.1	41.1	> 50		Non-Toxic					
CN(c1ccc2c(c1)B(O)OC2)S(=O)(=O)c1ccc(Cl)cc1	< 10	> 50	24.2	> 50		Non-Toxic					
CC(C(=O)Nc1ccc2c(c1)B(O)OC2)c1cccc(Oc2ccccc2)c1 (stereo unspecified)	19	3.1	76.7	> 50							
CCCCCC(=O)Nc1ccc2c(c1)B(O)OC2	< 10	19.2	37.2	> 200							
O=C(Nc1ccc2c(c1)B(O)OC2)c1ccc(OCc2ccc(Cl)cc2)cc1	20.4	14.5	31.3	> 50			Permeable				Stable
O=C(Nc1ccc2c(c1)B(O)OC2)c1cccc(OCc2ccccc2)n1	99.6			124				38.5			
COc1cccc(C(=O)Nc2ccc3c(c2)B(O)OC3)c1	24.3	6.4	60.1	> 100							
